Measurements published in ChEMBL document CHEMBL1134537, “Potent dibasic GPIIb/IIIa antagonists with reduced prolongation of bleeding time: synthesis and pharmacological evaluation of 2-oxopiperazine derivatives” (J Med Chem, 2001).

Tests used:
Type in all cases: functional
[1] = Dose ratio for dose causing prolongation of bleeding time to 3 times the basel value vs ID50 value of ex-vivo ADP-induced platelet aggregation.
Summary of the method: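 Template bleeding time and ex vivo ADP aggregation measured in male guinea pigs 90 min after starting continuous iv infusion in 0.9% saline. BT(×3) is the dose prolonging BT to 3 times basal. The ratio is BT(×3) dose divided by the ex vivo ID50 dose.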

Cavia porcellus [2] = organism: Cavia porcellus; test: Ex vivo inhibition of ADP induced aggregation in guinea pig platelets
Summary of the method: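 Male guinea pigs (250–400 g) were given a continuous iv infusion in 0.9% saline, with vehicle for controls. At 90 min, citrated blood was drawn from the abdominal aorta under anesthesia and PRP was prepared. Aggregation was induced with submaximal ADP and read by light transmittance. ID50 in μg/kg/min with 95% CI, n = 2–5.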

Cavia porcellus [3] = test: Effect on bleeding time when a dose of 4.0 ug/kg/min was administered to guinea pig
Summary of the method: (§1)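 Male guinea pigs (250–400 g) received continuous iv infusion of compound in 0.9% saline, with vehicle for controls. Template BT was taken 90 min after infusion start under pentobarbital (25 mg/kg ip), with hind limb shaved the day before and a pressure cuff proximal to the site. Each animal's value is the mean of two cuts; mean ± SE, n = 3. The cut-off is 900 s.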

Cavia porcellus [4] = organism: Cavia porcellus; test: In vitro inhibition of ADP induced aggregation in guinea pig platelets
Summary of the method: (§2)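 Guinea pig blood was taken by aortic puncture under pentobarbital into 3.15% citrate (1:10). PRP was adjusted to 4 × 10^5 platelets/μL and prewarmed 2 min at 37 °C with compound, stirred. Aggregation was induced with ADP (0.8–1 μM) and read as the change in light transmittance. IC50 with 95% CI.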

Cavia porcellus [5] = test: Effect on bleeding time when a dose of 10 ug/kg/min was administered to guinea pig; summary of the method: as §1
Cavia porcellus [6] = test: Effect on bleeding time when a dose of 8.0 ug/kg/min was administered to guinea pig; summary of the method: as §1
Cavia porcellus [7] = organism: Cavia porcellus; test: In vitro effect on ADP induced platelet aggregation in guinea pig platelet rich plasma; summary of the method: as §2
Homo sapiens [8] = organism: Homo sapiens; test: In vitro effect on ADP induced platelet aggregation in human platelet rich plasma
Summary of the method: (§3)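 Human blood was collected into 3.8% citrate (1:10). PRP was adjusted to 3 × 10^5 platelets/μL and preincubated 2 min at 37 °C with compound, stirred at 1000 rpm. ADP (1–10 μM) was then added and light-transmittance aggregometry recorded. IC50 with 95% CI, n = 4.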

Homo sapiens [9] = organism: Homo sapiens; test: In vitro effect on collagen induced human platelet aggregation
Summary of the method: (§4)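 Human citrated (3.8%) PRP adjusted to 3 × 10^5 platelets/μL was stirred and prewarmed 2 min at 37 °C with compound. Submaximal agonist was added (PAF, TRAP or collagen) and aggregation recorded as the change in light transmittance.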

[10] = In vitro effect on ADP induced platelet aggregation in monkey platelet rich plasma; conditions: Cercopithecidae
Summary of the method: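 Monkey blood was drawn into 3.8% citrate (1:10). PRP at 3 × 10^5 platelets/μL was warmed 2 min at 37 °C with compound under stirring. Aggregation was triggered by ADP (30–40 μM) and measured by light transmittance. IC50 with 95% CI, n = 4.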

Cavia porcellus [11] = test: Effect on bleeding time when a dose of 6.0 ug/kg/min was administered to guinea pig; summary of the method: as §1
Homo sapiens [12] = organism: Homo sapiens; test: In vitro effect on PAF induced human platelet aggregation; summary of the method: as §4
Homo sapiens [13] = organism: Homo sapiens; test: In vitro effect on ADP induced human platelet aggregation; summary of the method: as §3
Homo sapiens [14] = organism: Homo sapiens; test: In vitro effect on TRAP induced human platelet aggregation; summary of the method: as §4
Cavia porcellus [15] = test: Effect on bleeding time when a dose of 6.5 ug/kg/min was administered to guinea pig; summary of the method: as §1
Cavia porcellus [16] = test: Effect on bleeding time when a dose of 9.0 ug/kg/min was administered to guinea pig; summary of the method: as §1
Cavia porcellus [17] = test: Effect on bleeding time when a dose of 5.0 ug/kg/min was administered to guinea pig; summary of the method: as §1
Cavia porcellus [18] = test: Effect on bleeding time when a dose of 0.2 ug/kg/min was administered to guinea pig; summary of the method: as §1
Cavia porcellus [19] = test: Effect on bleeding time when a dose of 4 ug/kg/min was administered to guinea pig; summary of the method: as §1
Cavia porcellus [20] = test: Effect on bleeding time when a dose of 5 ug/kg/min was administered to guinea pig; summary of the method: as §1
Cavia porcellus [21] = test: Effect on bleeding time when a dose of 2.2 ug/kg/min was administered to guinea pig; summary of the method: as §1
Cavia porcellus [22] = test: Effect on bleeding time when a dose of 3.0 ug/kg/min was administered to guinea pig; summary of the method: as §1
Cavia porcellus [23] = test: Effect on bleeding time when a dose of 1.4 ug/kg/min was administered to guinea pig; summary of the method: as §1
Cavia porcellus [24] = test: Effect on bleeding time when a dose of 0.9 ug/kg/min was administered to guinea pig; summary of the method: as §1
Cavia porcellus [25] = test: Effect on bleeding time when a dose of 2.5 ug/kg/min was administered to guinea pig; summary of the method: as §1
Cavia porcellus [26] = test: Effect on bleeding time when a dose of 2 ug/kg/min was administered to guinea pig; summary of the method: as §1

N=C(N)c1ccc(C(=O)NCC(=O)N2CCN(CC(=O)O)C(=O)[C@@H]2CNC(=O)c2ccc(C(=N)N)cc2)cc1
Dissociation ratio [1]: <6
ID50 (Cavia porcellus [2]): 0.72 µg/min/kg
BT (Cavia porcellus [3]): >900
IC50 (Cavia porcellus [4]): 120 nM

N=C(N)Nc1ccc(C(=O)NCC(=O)N2CCN(CC(=O)O)C(=O)[C@@H]2CNC(=O)c2ccc(NC(=N)N)cc2)cc1
Dissociation ratio [1]: <10
ID50 (Cavia porcellus [2]): 1 µg/min/kg
BT (Cavia porcellus [5]): 720
IC50 (Cavia porcellus [4]): 140 nM

N=C(N)c1ccc(C(=O)NCC(=O)N2CCN(CC(=O)O)C(=O)[C@@H]2CCCNC(=O)CCCCCN)cc1
Dissociation ratio [1]: <12
ID50 (Cavia porcellus [2]): 0.86 µg/min/kg
BT (Cavia porcellus [5]): 780
IC50 (Cavia porcellus [4]): 160 nM

N=C(N)c1ccc(C(=O)NCC[C@H]2C(=O)N(CC(=O)O)CCN2C(=O)CNC(=O)c2ccc(C(=N)N)cc2)cc1
Dissociation ratio [1]: <9
ID50 (Cavia porcellus [2]): 0.91 µg/min/kg
IC50 (Cavia porcellus [4]): 190 nM
BT (Cavia porcellus [6]): 800

N=C(N)Nc1ccc(C(=O)NCCC[C@H]2C(=O)N(CC(=O)O)CCN2C(=O)CNC(=O)c2ccc(NC(=N)N)cc2)cc1
IC50 (Cavia porcellus [7]): 51 nM
Dissociation ratio [1]: >33
ID50 (Cavia porcellus [2]): 0.18 µg/min/kg
IC50 (Homo sapiens [8]): 31 nM
IC50 (Homo sapiens [9]): 59 nM
IC50 [10]: 79 nM
BT (Cavia porcellus [11]): 510
IC50 (Homo sapiens [12]): 30 nM
IC50 (Homo sapiens [13]): 31 nM
IC50 (Cavia porcellus [4]): 51 nM
IC50 (Homo sapiens [14]): 91 nM

N=C(N)Cc1ccc(C(=O)NCCC[C@H]2C(=O)N(CC(=O)O)CCN2C(=O)CNC(=O)c2ccc(C(=N)N)cc2)cc1
Dissociation ratio [1]: 10
ID50 (Cavia porcellus [2]): 0.41 µg/min/kg
BT (Cavia porcellus [3]): 620
IC50 (Cavia porcellus [4]): 67 nM

N=C(N)Nc1ccc(C(=O)NC[C@H]2C(=O)N(CC(=O)O)CCN2C(=O)CNC(=O)c2ccc(C(=N)N)cc2)cc1
Dissociation ratio [1]: 10
ID50 (Cavia porcellus [2]): 0.66 µg/min/kg
BT (Cavia porcellus [15]): 660
IC50 (Cavia porcellus [4]): 85 nM

N=C(N)Nc1ccc(C(=O)NCC[C@H]2C(=O)N(CC(=O)O)CCN2C(=O)CNC(=O)c2ccc(NC(=N)N)cc2)cc1
Dissociation ratio [1]: <10
ID50 (Cavia porcellus [2]): 0.88 µg/min/kg
IC50 (Cavia porcellus [4]): 97 nM
BT (Cavia porcellus [16]): 800

N=C(N)c1ccc(C(=O)NCCCC[C@H]2C(=O)N(CC(=O)O)CCN2C(=O)CNC(=O)c2ccc(C(=N)N)cc2)cc1
Dissociation ratio [1]: 6
ID50 (Cavia porcellus [2]): 0.79 µg/min/kg
BT (Cavia porcellus [17]): 620
IC50 (Cavia porcellus [4]): 150 nM

N=C(N)NCCCC(=O)NCCC[C@H]1C(=O)N(CC(=O)O)CCN1C(=O)CNC(=O)c1ccc(C(=N)N)cc1
Dissociation ratio [1]: 21
ID50 (Cavia porcellus [2]): 0.47 µg/min/kg
BT (Cavia porcellus [5]): 620
IC50 (Cavia porcellus [4]): 88 nM

COc1ccc(C[C@H](NC(=O)c2ccc(C(=N)N)cc2)C(=O)N2CCN(CC(=O)O)C(=O)[C@@H]2CCCCNC(=O)c2ccc(C(=N)N)cc2)cc1
Dissociation ratio [1]: <5
ID50 (Cavia porcellus [2]): 0.041 µg/min/kg
IC50 (Cavia porcellus [4]): 12 nM
BT (Cavia porcellus [18]): >900

N=C(N)Cc1ccc(C(=O)NC[C@H]2C(=O)N(CC(=O)O)CCN2C(=O)CNC(=O)c2ccc(C(=N)N)cc2)cc1
Dissociation ratio [1]: <10
ID50 (Cavia porcellus [2]): 0.42 µg/min/kg
BT (Cavia porcellus [19]): 760
IC50 (Cavia porcellus [4]): 57 nM

N=C(N)c1ccc(C(=O)NCC(=O)N2CCN(CC(=O)O)C(=O)[C@@H]2CCCNC(=O)CCCCN)cc1
BT (Cavia porcellus [20]): 490
Dissociation ratio [1]: >5
ID50 (Cavia porcellus [2]): 0.94 µg/min/kg
IC50 (Cavia porcellus [4]): 210 nM

N=C(N)c1ccc(C(=O)NCCC[C@H]2C(=O)N(CC(=O)O)CCN2C(=O)CNC(=O)c2ccc(C(=N)N)cc2)cc1
Dissociation ratio [1]: 12
ID50 (Cavia porcellus [2]): 0.19 µg/min/kg
BT (Cavia porcellus [21]): 660
IC50 (Cavia porcellus [4]): 37 nM

COC(=O)C[C@H]1C(=O)N(CC(=O)O)CCN1C(=O)CNC(=O)c1ccc(C(=N)N)cc1
IC50 (Cavia porcellus [7]): 43 nM
IC50 (Homo sapiens [8]): 31 nM
IC50 (Homo sapiens [9]): 31 nM
IC50 [10]: 46 nM
IC50 (Homo sapiens [12]): 29 nM
IC50 (Homo sapiens [13]): 31 nM
IC50 (Homo sapiens [14]): 32 nM

N=C(N)c1ccc(C(=O)NCC(=O)N2CCN(CC(=O)O)C(=O)[C@@H]2CCCNC(=O)c2ccc(CCN)cc2)cc1
Dissociation ratio [1]: 11
ID50 (Cavia porcellus [2]): 0.56 µg/min/kg
BT (Cavia porcellus [22]): 270
BT (Cavia porcellus [11]): 860
IC50 (Cavia porcellus [4]): 81 nM

COc1ccc(C[C@H](NC(=O)c2ccc(C(=N)N)cc2)C(=O)N2CCN(CC(=O)O)C(=O)[C@@H]2CCCNC(=O)c2ccc(C(=N)N)cc2)cc1
Dissociation ratio [1]: 10
ID50 (Cavia porcellus [2]): 0.021 µg/min/kg
IC50 (Cavia porcellus [4]): 23 nM

N=C(N)Nc1ccc(C(=O)NCCC[C@H]2C(=O)N(CC(=O)O)CCN2C(=O)CNC(=O)c2ccc(C(=N)N)cc2)cc1
Dissociation ratio [1]: 16
ID50 (Cavia porcellus [2]): 0.087 µg/min/kg
BT (Cavia porcellus [23]): >900
BT (Cavia porcellus [24]): 490
IC50 (Cavia porcellus [4]): 19 nM

N=C(N)Nc1ccc(C(=O)NCC[C@H]2C(=O)N(CC(=O)O)CCN2C(=O)CNC(=O)c2ccc(C(=N)N)cc2)cc1
Dissociation ratio [1]: 21
ID50 (Cavia porcellus [2]): 0.12 µg/min/kg
BT (Cavia porcellus [25]): 820
IC50 (Cavia porcellus [4]): 37 nM
BT (Cavia porcellus [26]): 410
